3 compounds from ChEMBL document CHEMBL4680071, “Structure guided generation of thieno[3,2-d]pyrimidin-4-amine Mycobacterium tuberculosis bd oxidase inhibitors” (RSC Med Chem, 2021) can be followed below.

Experiment [1] can be described thus: Inhibition of […] tuberculosis Erdman assessed as replicating ATP by measuring ATP depletion incubated for 15 hrs in presence of Q203 by BacTiter-Glo luminescence assay. The arrangement: species or system Mycobacterium tuberculosis str. Erdman. Summed up: (§1)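 Cultures grown in Middlebrook 7H9 with 0.05% Tween 80, 0.5% glycerol, BSA fraction V, D-glucose and NaCl. Cells pelleted, resuspended in glycerol-free medium at about 10^7 CFU/mL, added to compound dilutions. Plates incubated 15 h at 37°C. BacTiter-Glo reagent added, luminescence read after 12 min to give ATP level. IC50 from curve fitting.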

A short description of experiment [2]: Inhibition of cytochrome-bd oxidase in Mycobacterium tuberculosis H37Rv assessed as replicating ATP by measuring ATP depletion incubated for 15 hrs in absence of Q203 by BacTiter-Glo luminescence assay. Summed up:
as §1

The nature of experiment [3]: Inhibition of cytochrome-bd oxidase in Mycobacterium tuberculosis clinical isolate N0145 assessed as replicating ATP by measuring ATP depletion incubated for 15 hrs in absence of Q203 by BacTiter-Glo luminescence assay. Put shortly: as §1

Structures are written as SMILES.

For orientation: IC50 means the midpoint of a concentration-inhibition curve. Turning to `CCc1nc(NCCCc2ccccc2)c2cc(C)sc2n1`, the IC50 in experiment [1] is 0.083 µM. Turning to `CCCCNc1nc(CC)nc2sc(C)cc12`, in experiment [1], the IC50 turned out to be 3.2 µM. With `COc1nc2ccc(Br)cc2cc1[C@@H](c1ccccc1)[C@@](O)(CCN(C)C)c1cccc2ccccc12` [BEDAQUILINE], the values for the IC50 in experiment [2] and in experiment [3] were 40 µM and 10 µM, respectively.
